Assay results taken from ChEMBL document CHEMBL1154185 (J Med Chem, 2009).

What was measured:
[1] = Growth inhibition of proapoptotic stimuli-resistant human OE21 cells after 72 hrs by MTT assay; assay type: functional, cell-based
[2] = test system: SK-MEL-28; experiment: Growth inhibition of proapoptotic stimuli-resistant human SK-MEL-28 cells after 72 hrs by MTT assay; assay type: functional, cell-based
How it was run: (§1)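 MTT assay. Cells were plated at 10,000–40,000 cells/mL and left 24 h to attach, then exposed to compound for 72 h (untreated controls). Formazan was read at 570 nm (reference 630 nm). Tested up to 10 μM (first panel) or up to 100 μM (second panel). Sextuplicate. U373 grown in MEM + 5% FBS; Hs683, SK-MEL-28 and B16F10 in RPMI + 10% FBS.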

[3] = test system: B16-F10; experiment: Growth inhibition of proapoptotic stimuli-sensitive mouse B16F10 cells after 72 hrs by MTT assay; assay type: functional, cell-based; how it was run: as §1
[4] = Growth inhibition of human WI38 cells after 72 hrs by MTT assay; assay type: cell-based; settings: WI-38, 72 h
How it was run: (§2)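 Cells plated 24 h in 96-well plates (10,000-40,000 cells/mL by cell type) in MEM (5% or 10% heat-inactivated FBS; with 100 μM non-essential amino acids for WI-38 and NHDF) or RPMI 10% FBS (A549), then exposed 72 h to compound up to 100 μM; MTT reduction read at 570 nm (reference 630 nm); sextuplicate.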

[5] = test system: A549; experiment: Growth inhibition of proapoptotic stimuli-resistant human A549 cells after 72 hrs by MTT assay; assay type: functional, cell-based; how it was run: as §2
[6] = Growth inhibition of proapoptotic stimuli-resistant human U373 cells after 72 hrs by MTT assay; assay type: functional, cell-based, U-373MG ATCC; how it was run: as §1
[7] = Growth inhibition of proapoptotic stimuli-sensitive human Hs683 cells after 72 hrs by MTT assay; assay type: functional, cell-based, Hs 683; how it was run: as §1
[8] = test system: NHDF; experiment: Growth inhibition of human NHDF after 72 hrs by MTT assay; assay type: cell-based; how it was run: as §2
[9] = Growth inhibition of human WS1 cells after 72 hrs by MTT assay; assay type: cell-based; settings: WS1, 72 h; how it was run: as §2

Row | Compound | IC50 ([1]; Homo sapiens, OE21, 72 h) [µM] | IC50 ([2]; Homo sapiens, SK-MEL-28, 72 h) [µM] | IC50 ([3]; Mus musculus, B16-F10, 72 h) [µM] | IC50 [4] [µM] | IC50 ([5]; Homo sapiens, A549, 72 h) [µM] | IC50 ([6]; Homo sapiens, U373 MG, 72 h) [µM] | IC50 ([7]; Homo sapiens, Hs 683, 72 h) [µM] | IC50 [8] [µM] | IC50 [9] [µM] | IC50 ([1]; oe21) [µM] | IC50 ([2]; sk-mel-28) [µM] | IC50 ([3]; b16-f10) [µM] | IC50 ([5]; a549) [µM] | IC50 ([6]; u-373mg atcc) [µM] | IC50 ([7]; hs 683) [µM]
1 | C1=C2CCN3Cc4cc5c(cc4[C@H]([C@@H]4O[C@H]14)[C@@H]23)OCO5 | 8.5 | 9.5 | 4.6 | 28.6 | 3.4 | 2.4 | 3.3 | 9.3 | 36.8 | – | – | – | – | – | –
2 | COc1cc2c(cc1O)CN1CCC3=CC[C@@H](O)[C@@H]2[C@@H]31 [NORPLUVINE] | > 10 | > 10 | > 10 | – | > 10 | > 10 | > 10 | – | – | – | – | – | – | – | –
3 | O[C@@H]1CC=C2CCN3Cc4cc5c(cc4[C@H]1[C@@H]23)OCO5 [CARANINE] | > 10 | > 10 | > 10 | – | > 10 | > 10 | > 10 | – | – | – | – | – | – | – | –
4 | [O-]c1cc2c3c(c1)c1cc4c(cc1c[n+]3CC2)OCO4 [UNGEREMINE] | > 10 | > 10 | > 10 | – | > 10 | 8.3 | > 10 | – | – | – | – | – | – | – | –
5 | CC(=O)O[C@H]1[C@H]2c3cc4c(cc3CN3CCC(=C[C@@H]1O)[C@H]23)OCO4 | > 10 | > 10 | > 10 | – | > 10 | > 10 | > 10 | – | – | – | – | – | – | – | –
6 | C[N+]12CCC3=C[C@H](O)[C@@H](O)[C@@H](c4cc5c(cc4C1)OCO5)[C@@H]32 (some centres not stated) | – | – | – | – | – | – | – | – | – | > 10 | > 10 | > 10 | > 10 | > 10 | > 10
7 | CC(=O)O[C@H]1C=C2CCN3Cc4cc5c(cc4[C@H]([C@@H]1O)[C@@H]23)OCO5 | > 10 | > 10 | > 10 | 88.5 | > 10 | > 10 | > 10 | > 100 | > 100 | – | – | – | – | – | –
8 | O[C@H]1[C@H]2c3cc4c(cc3CN3CCC(=C[C@H]1O)[C@H]23)OCO4 | > 10 | > 10 | > 10 | – | > 10 | > 10 | > 10 | – | – | – | – | – | – | – | –
9 | O[C@H]1[C@H]2c3cc4c(cc3CN3CC[C@@H](C[C@@H]1O)[C@H]23)OCO4 | > 10 | > 10 | > 10 | – | > 10 | > 10 | > 10 | – | – | – | – | – | – | – | –
10 | CC(=O)O[C@H]1[C@H]2c3cc4c(cc3CN3CCC(=C[C@@H]1OC(C)=O)[C@H]23)OCO4 | > 10 | > 10 | > 10 | – | > 10 | > 10 | > 10 | – | – | – | – | – | – | – | –
11 | c1cc2c3c(c1)-c1cc4c(cc1CN3CC2)OCO4 [ANHYDROLYCORINE] | 8.8 | > 10 | > 10 | 30.1 | 4.5 | 5.1 | 7.1 | 26.6 | 23.7 | – | – | – | – | – | –
12 | CC(=O)O[C@H]1[C@H]2c3cc4c(cc3CN3CC[C@@H](C[C@@H]1OC(C)=O)[C@H]23)OCO4 | > 10 | > 10 | > 10 | – | > 10 | > 10 | > 10 | – | – | – | – | – | – | – | –
13 | C1=C2CCN3Cc4cc5c(cc4[C@H](CC1)[C@@H]23)OCO5 [LYCORENE] | > 10 | > 10 | > 10 | – | > 10 | > 10 | > 10 | – | – | – | – | – | – | – | –
14 | O[C@H]1[C@H]2c3cc4c(cc3CN3CC[C@H](C[C@@H]1O)[C@H]23)OCO4 | > 10 | > 10 | > 10 | – | > 10 | > 10 | > 10 | – | – | – | – | – | – | – | –
15 | O[C@H]1[C@H]2c3cc4c(cc3CN3CCC(=C[C@@H]1Cl)[C@H]23)OCO4 | 9.6 | > 10 | 6.9 | 46 | 3.8 | 2.3 | 3.1 | 72.1 | > 100 | – | – | – | – | – | –
16 | O=C1C=C2CCN3Cc4cc5c(cc4[C@H]([C@@H]1O)[C@@H]23)OCO5 | > 10 | > 10 | > 10 | – | – | > 10 | > 10 | – | – | – | – | – | – | – | –
17 | COc1cc2c(cc1O)[C@@H]1[C@H](O)[C@@H](O)C=C3CCN(C2)[C@H]31 [PSEUDOLYCORINE] | – | > 10 | 7.5 | 44 | – | – | 7.9 | 66.9 | 79.1 | – | – | – | – | – | –
18 | O=C1c2cc3c(cc2[C@@H]2[C@H](O)[C@@H](O)C[C@H]4CCN1[C@H]42)OCO3 | > 10 | > 10 | > 10 | – | > 10 | > 10 | > 10 | – | – | – | – | – | – | – | –
19 | COC1=C[C@@H]2CCN3Cc4cc5c(cc4[C@@H]([C@H]23)[C@@H]1O)OCO5 [AMARBELLISINE] | – | 8.3 | 6.7 | > 100 | 7.2 | – | 8.3 | > 100 | 97.6 | – | – | – | – | – | –
20 | CC(=O)O[C@H]1[C@H]2c3cc4c(cc3CN3CC[C@H](C[C@@H]1OC(C)=O)[C@H]23)OCO4 | > 10 | > 10 | > 10 | – | > 10 | > 10 | > 10 | – | – | – | – | – | – | – | –
